Broadly, the IC50 is the concentration that inhibits the measured activity by half.

Among the data in ChEMBL document CHEMBL1133718, “Structure-activity relationships and binding mode of styrylquinolines as potent inhibitors of HIV-1 integrase and replication of HIV-1 in cell culture” (J Med Chem, 2000) are IC50, CC50 and NR values, retold here.

The test system of series [1] is Human immunodeficiency virus 1. As to the kind of experiment: Inhibitory effect upon disintegration catalyzed by the (50-212) deletion mutant. It is filed as functional. The gist of the method:
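Disintegration reaction run with 0.5 pmol D38U3 substrate and 2 pmol of the His-tagged F185K soluble HIV-1 integrase core domain (residues 50-212), expressed and purified recombinantly. Potency is reported as IC50.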

The test system of series [2] is Human immunodeficiency virus 1. As to the kind of experiment: Antiviral activities against HIV-1 replication in CEM cells and its ability to lower the viral charge supernatants was reported. It is filed as functional, organism-based. The following applies: Human immunodeficiency virus 1, CCRF-CEM. The gist of the method: (§1)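 CEM cells infected with cell-free HIV-1 ([…] clone, produced by transfecting P4 cells), in triplicate; virus removed 2 h post-infection, then DMSO-dissolved drug added in fresh medium at increasing concentrations. 72 h supernatants infected HeLa-CD4-βGal (P4) reporter cells for 24 h; lysates incubated with CPRG, absorbance at 570 nm. Some cases used p24 antigen ELISA.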

A short description of series [3]: Toxic concentration, estimated by MTT transformation assay. The following applies: CEM cells; read-out: TC50 (the source's name). Type of series: ADME, organism-based, Human immunodeficiency virus 1. The gist of the method: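 Cell viability by MTT: MTT solution (7.5 mg/mL, in phosphate buffer) added to infected, drug-treated CEM wells. Incubation 4 h at 37 °C under CO2, formazan dissolved in 10% SDS/10 mM HCl, absorbance read at 570 nm.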

The target of series [4] is T1, Human immunodeficiency virus type 1 integrase (Human immunodeficiency virus 1, UniProt Q7ZJM1). Put plainly: Inhibitory activity against HIV-1 Integrase in 3'-end- processing. The essentials:
(§2)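 3'-processing: 0.5 pmol U5A/U5B annealed duplex with 1 pmol purified recombinant full-length HIV-1 IN in 20 mM Tris pH 7.2, 30 mM NaCl, 10% glycerol, 10 mM DTT, 0.01% NP40, plus 10 mM MnCl2.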

In series [5] the target is T1, Human immunodeficiency virus type 1 integrase. As to the kind of experiment: Inhibitory activity against HIV-1 Integrase in strand transfer (integration).
Series [6] concerns Human immunodeficiency virus 1. As to the kind of experiment: Antiviral activities against HIV-1 replication in CEM cells and its ability to lower the viral charge supernatants was reported; NR is not reached. The note with it: CCRF-CEM. Type of series: functional, organism-based. The gist of the method:
as §1

Series [7] addresses T1, Human immunodeficiency virus type 1 integrase. As to the kind of experiment: Inhibitory activity against Integrase in 3'-end- processing. The essentials:
as §2

Series [8] shares this target. As to the kind of experiment: Inhibitory activity against Integrase in strand transfer (integration).
Series [9] has the same target. Put plainly: Inhibitory activity against HIV-1 Integrase in 3'-end- processing with purified recombinant enzyme.
Series [10] shares this target. As to the kind of experiment: Inhibitory activity against HIV-1 Integrase in strand transfer (integration) with purified recombinant enzyme.

Each structure is given as a SMILES string.

T1 sequence (Q7ZJM1 whole entry): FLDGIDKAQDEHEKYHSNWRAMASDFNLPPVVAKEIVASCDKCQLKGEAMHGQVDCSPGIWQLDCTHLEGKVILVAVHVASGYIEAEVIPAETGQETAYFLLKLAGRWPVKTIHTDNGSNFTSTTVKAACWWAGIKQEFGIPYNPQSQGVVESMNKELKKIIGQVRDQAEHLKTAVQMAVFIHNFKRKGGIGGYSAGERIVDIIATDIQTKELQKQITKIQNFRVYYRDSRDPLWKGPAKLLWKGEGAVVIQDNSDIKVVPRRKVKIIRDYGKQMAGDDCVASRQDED

For the compound `O=C(O)c1ccc2ccc(/C=C/c3cccnc3)nc2c1O`, the IC50 in series [1] was 5.1 µM; in [2], > 100 µM; in [4], 4.1 µM; in series [5], 11 µM. The CC50 in series [3] was > 100 µM.

As for `Oc1ccc(/C=C/c2ccc3c(Cl)cc(Cl)c(O)c3n2)cc1O`, the NR result in [6] is recorded as “Not reached”. Besides, the CC50 in [3] was 17 µM. In addition, the IC50 in series [7] and in series [8] was > 100 µM throughout.

For the compound `O=C(O)c1ccc2ccc(/C=C/c3cc(O)cc(O)c3)nc2c1O`, the values for the IC50 in [2], in series [7] and in series [8] were > 100 µM, 3.2 µM and 3.2 µM, respectively. Further, the CC50 in series [3] was > 100 µM.

As to `Cc1ccc2ccc(C(=O)O)c(O)c2n1`, the IC50 in series [2] and in series [5] was > 100 µM throughout. For the same compound, the CC50 in series [3] was > 100 µM.

Turning to `O=C(O)c1ccc2ccc(/C=C/c3cc(O)c(O)c(I)c3)nc2c1O`, the IC50 in series [2] was determined as 6.8 µM; in series [7], 4 µM; in [8] it was 4.9 µM. Further, the CC50 in series [3] is > 100 µM.

Regarding `O=C(O)c1ccc2ccc(/C=C/c3ccc(O)c(O)c3)nc2c1O`, the IC50 in [2] came out at 1.3 µM. Further, the CC50 in series [3] is > 100 µM.

In series [2], `O=C(O)c1ccc2ccc(/C=C/c3cc(O)c(O)c(O)c3)nc2c1O` gave an IC50 of 1.2 µM. Also, the CC50 in series [3] is 10 µM.

On to `CC(=O)Nc1ccc(/C=C/c2ccc3ccc(C(=O)O)c(O)c3n2)cc1`, for which the results for the IC50 in series [1], in series [4] and in series [5] were 1.7 µM, 1.4 µM and 1.2 µM, respectively. Besides, in series [6], the NR result is listed as “Not reached”. In addition, the CC50 in series [3] is 47 µM.

Turning to `Nc1ccc(/C=C/c2ccc3ccc(C(=O)O)c(O)c3n2)cc1`, the IC50 in [1] amounted to 12 µM; in [2] it was 50 µM; in series [4], 3.5 µM; in series [5], 2.2 µM. The CC50 in series [3] is 100 µM.

Turning to `O=C(O)c1ccc2ccc(/C=C/c3ccc(O)cc3)nc2c1O`, the results for the IC50 in series [2], in series [4] and in series [5] were 95 µM, 1.6 µM and 1.6 µM, respectively. Moreover, in [3], the CC50 is > 100 µM.

For the compound `COc1cc(/C=C/c2ccc3ccc(C(=O)O)c(O)c3n2)cc(O)c1O`, the IC50 in [2] turned out to be 12 µM; in series [7] it was 0.7 µM; in series [8] it was 1.7 µM. In addition, the CC50 in series [3] was > 100 µM.

For the compound `O=C(O)c1ccc2ccc(/C=C/c3ccccc3)nc2c1O`, the IC50 in series [1] stood at 3.4 µM; in series [4] it was 5.3 µM; in [5], 2.1 µM. Also, the NR result in series [6] is given as “Not reached”. The CC50 in [3] is 31 µM.

As for `O=C(O)c1ccc2ccc(/C=C/c3ccsc3)nc2c1O`, the IC50 stood at 0.8 µM in series [1], 3.4 µM in [4] and 3 µM in [5]. The NR entry in series [6] was “Not reached”. Further, the CC50 in [3] was 85 µM.

As for `COc1cc(/C=C/c2ccc3ccc(C(=O)O)c(O)c3n2)cc(OC)c1O`, the IC50 in series [2] was 9 µM; in series [4], 4.9 µM; in series [5], 4.5 µM. Moreover, in series [3], the CC50 is > 100 µM.

With `O=C(O)c1ccc2ccc(CCc3ccc(O)c(O)c3)nc2c1O`, the NR entry in series [6] is “Not reached”. The CC50 in series [3] is 61 µM. The concentration for half-maximal inhibition (IC50) is 2.3 µM in [7] and 1.5 µM in [8].

For `O=C(O)c1ccc2ccc(/C=C/c3cc(Br)c(O)c(Br)c3)nc2c1O`, the IC50 in [4] came out at 1.3 µM; in series [5], 1.2 µM.

For `COc1cc(/C=C/c2ccc3ccc(C(=O)O)c(O)c3n2)ccc1O`, the IC50 in [2] was determined as 3 µM; in series [4], 2.8 µM; in series [5], 3.7 µM. Further, the CC50 in series [3] is 95 µM.

In series [2], `O=C(O)c1ccc2ccc(/C=C/c3ccc(O)cc3O)nc2c1O` yielded an IC50 of 80 µM. Besides, the CC50 in series [3] was > 100 µM.

Take `O=C(O)c1ccc2ccc(/C=C/c3ccc([N+](=O)[O-])cc3)nc2c1O`: the results for the IC50 in series [1], in series [4] and in series [5] were 2.2 µM, 1.2 µM and 1.7 µM, respectively. Moreover, in series [6], the NR entry is reported as “Not reached”. Also, in series [3], the CC50 was 43 µM.

Consider `O=C(O)c1ccc2ccc(/C=C/c3ccco3)nc2c1O`, for which the IC50 in series [1] is 1.4 µM; in series [2], > 100 µM; in [9], 1.9 µM; in series [10] it was 5.1 µM. Moreover, in series [3], the CC50 is > 100 µM.

Regarding `COC(=O)c1ccc2ccc(/C=C/c3ccc(O)c(O)c3)nc2c1O`, the NR result in series [6] is recorded as “Not reached”. For the same compound, the CC50 in series [3] is 9.2 µM. Further, the IC50 in [7] and in series [8] was > 100 µM throughout.

As to `COc1ccc(/C=C/c2ccc3ccc(C(=O)O)c(O)c3n2)cc1O`, the IC50 in series [2] was 54 µM; in series [4], 0.9 µM; in series [5], 3.3 µM. Besides, the CC50 in series [3] was 95 µM.
